Test results taken from ChEMBL document CHEMBL4732106, “Paracetamol analogues conjugated by FAAH induce TRPV1-mediated antinociception without causing acute liver toxicity” (Eur J Med Chem, 2021).
Active and inactive are the calls of the source. No cut-off for these calls is given here.

What was measured:
[1] = molecular target: T1, Fatty-acid amide hydrolase 1 (Mus musculus, UniProt O08914); experiment: Substrate activity at FAAH in FAAH+/+ mouse brain assessed as N-arachidonoyl conjugate level per g protein at 0.1 mM measured after 20 mins by LC-MS/MS analysis; assay type: ADME, tissue-based; conditions: 100 µM
T1 sequence (O08914 whole entry): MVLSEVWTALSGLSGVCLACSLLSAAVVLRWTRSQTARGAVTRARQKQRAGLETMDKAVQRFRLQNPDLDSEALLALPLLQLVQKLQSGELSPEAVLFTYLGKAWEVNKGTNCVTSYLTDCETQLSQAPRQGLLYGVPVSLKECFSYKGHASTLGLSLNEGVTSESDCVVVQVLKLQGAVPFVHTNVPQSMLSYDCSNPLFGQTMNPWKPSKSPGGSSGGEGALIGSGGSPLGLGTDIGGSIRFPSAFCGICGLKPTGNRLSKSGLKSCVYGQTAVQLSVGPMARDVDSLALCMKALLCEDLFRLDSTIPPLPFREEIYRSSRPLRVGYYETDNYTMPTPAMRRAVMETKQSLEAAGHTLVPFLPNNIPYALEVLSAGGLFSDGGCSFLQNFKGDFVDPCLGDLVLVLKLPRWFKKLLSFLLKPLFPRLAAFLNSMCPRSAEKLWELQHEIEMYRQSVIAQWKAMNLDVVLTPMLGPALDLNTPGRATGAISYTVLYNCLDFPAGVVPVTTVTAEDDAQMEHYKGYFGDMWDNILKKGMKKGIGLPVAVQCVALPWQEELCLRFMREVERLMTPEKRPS
In short: (§1)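 Brains from FAAH+/+ or FAAH-/- mice were homogenized in ice-cold 10 mM Tris with 1 mM EDTA and 0.3 mM ascorbic acid. Aliquots were incubated with 0.1 mM primary amine for 20 min at 37 °C with stirring. Reactions were stopped with cold acetone containing AM404-d4 internal standard, and conjugates were measured by LC-MS/MS. n = 5–7.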

[2] = Prodrug conversion in FAAH+/+ mouse brain assessed as N-arachidonoyl conjugate level per g protein at 100 mg/kg, ip measured after 20 mins by LC-MS/MS analysis; assay type: ADME, organism-based; set-up: unit: pmol/g protein; conditions: in vivo
In short: (§2)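 FAAH+/+ and FAAH-/- mice (both sexes) received the primary amine i.p. in saline (sometimes with 5% DMSO). Brains were collected 20 min later, frozen, and homogenized in Tris/EDTA/ascorbate with 10 μM MAFP. N-arachidonoyl conjugates were quantified by positive-ion LC-MS/MS and normalized to protein.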

[3] = Prodrug conversion in FAAH-/- mouse brain assessed as N-arachidonoyl conjugate level per g protein at 0.1 mM measured after 20 mins by LC-MS/MS analysis; assay type: ADME, tissue-based; conditions: in vitro, 100 µM; in short: as §1
[4] = Prodrug conversion in FAAH-/- mouse brain assessed as N-arachidonoyl conjugate level per g protein at 100 mg/kg, ip measured after 20 mins by LC-MS/MS analysis; assay type: ADME, organism-based; set-up: unit: pmol/g protein; conditions: in vivo; in short: as §2
Mus musculus [5] = experiment: Antipyretic activity against LPS-induced C57BL/6 mouse model of hyperthermia assessed as PGE2 level in diencephalon at 25 mg/kg, ip measured after 40 mins by LC-MS/MS analysis relative to control; assay type: functional
In short: (§3)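 Male C57BL/6 mice got LPS (E. coli O111:B4, 100 μg kg⁻¹ i.p.) or saline, then 3 h later the drug i.p. in Ringer's acetate vehicle. Diencephalon was taken 40 min later and homogenized in Tris/EDTA/ascorbate with 10 μM MAFP and 100 μM ibuprofen. Prostanoids were quantified by negative-ion LC-MS/MS and expressed as % of LPS + vehicle. n = 6.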

Mus musculus [6] = experiment: Antipyretic activity against LPS-induced C57BL/6 mouse model of hyperthermia assessed as 6-keto-PGF1alpha level in diencephalon at 25 mg/kg, ip measured after 40 mins by LC-MS/MS analysis relative to control; assay type: functional; in short: as §3
Mus musculus [7] = experiment: Antinociceptive activity in C57BL/6 mouse assessed as reduction in licking time during first phase at 25 mg/kg, ip treated for 10 mins and measured for 5 mins in presence of FAAH inhibitor URB937 by formalin test; assay type: functional, organism-based; conditions: time 15.0 min
In short: (§4)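 Male C57BL/6 mice, 8 weeks old. URB937 (5 μg in 5 μl) or capsazepine (10 μg in 5 μl) was given i.c.v. under brief isoflurane, 2 mm deep, 5 min before the i.p. test amine. Formalin 2.5% (25 μl) was injected intraplantar 10 min after dosing. Paw biting/licking time was scored in phase I (0–5 min) and phase II (15–40 min) by a blinded observer. Mean ± SEM, n = 8–14.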

[8] = Hepatotoxicity in C57BL/6 mouse assessed as centrilobular necrosis at 300 mg/kg, ip measured after 12 hrs by H and E staining based microscopic analysis; assay type: toxicity, organism-based; conditions: in vivo
In short: (§5)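 Male C57BL/6 mice (8 weeks) were fasted 12–16 h, then given 300 mg kg⁻¹ i.p. in saline. At 12 h, blood was taken for serum ALT/AST (automated analyser). The left medial liver lobe was fixed in 4% formaldehyde, cryosectioned at 10 μm and stained with H&E. The ALT/AST ratio was tested against 1. Mean ± SEM, n = 6–7.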

Mus musculus [9] = experiment: Antinociceptive activity in C57BL/6 mouse assessed as reduction in licking time during second phase at 25 mg/kg, ip treated for 10 mins and measured for 15 to 40 mins in presence of TRPV1 antagonist capsazepine by formalin test; assay type: functional, organism-based; conditions: time 50.0 min; in short: as §4
Mus musculus [10] = experiment: Antipyretic activity against LPS-induced C57BL/6 mouse model of hyperthermia assessed as TXB2 level in diencephalon at 25 mg/kg, ip measured after 40 mins by LC-MS/MS analysis relative to control; assay type: functional; in short: as §3
Mus musculus [11] = experiment: Antipyretic activity against LPS-induced C57BL/6 mouse model of hyperthermia assessed as reduction in body temperature at 25 mg/kg, ip measured after 48 mins; assay type: functional, organism-based
In short: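 Male C57BL/6 mice carried telemetry and recovered ≥1 week before use, housed at 29 °C ambient (near-thermoneutral). LPS 100 μg kg⁻¹ i.p. or saline was given, then drug or Ringer's acetate vehicle i.p. 3 h later. Core temperature was recorded continuously and analysed at the nadir time point. n = 4–9 per group.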

[12] = Effect on locomotor activity in C57BL/6 mouse assessed as change in latency to fall at 25 mg/kg, ip treated for 10 mins measured up to 60 mins by rotarod test; assay type: ADME, organism-based; conditions: in vivo, 1 h
In short: (§6)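 Male C57BL/6 mice were first trained on a rotarod at a constant 4 rpm in 1-min sessions. At various times after i.p. dosing, the drum was accelerated from 4 to 40 rpm over 5 min and the latency to fall was recorded.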

Mus musculus [13] = experiment: Antinociceptive activity in C57BL/6 mouse assessed as reduction in licking time during first phase at 25 mg/kg, ip treated for 10 mins and measured for 5 mins in presence of TRPV1 antagonist capsazepine by formalin test; assay type: functional, organism-based; conditions: time 15.0 min; in short: as §4
Mus musculus [14] = experiment: Antinociceptive activity in ip dosed C57BL/6 mouse assessed as reduction in licking time during second phase treated for 10 mins and measured for 15 to 40 mins by formalin test; assay type: functional, organism-based; conditions: dose 25-100 mg/kg, time 50.0 min
In short: (§7)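 Male C57BL/6 mice, 8 weeks old, randomized in equal blocks (5–10 per group), observer blinded. The test amine or vehicle was given i.p. 10 min before intraplantar 2.5% formalin (25 μl/mouse). Time spent biting/licking the injected paw was recorded in phase I (0–5 min) and phase II (15–40 min). Mean ± SEM, n = 5–6.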

Mus musculus [15] = experiment: Antinociceptive activity in ip dosed C57BL/6 mouse assessed as reduction in licking time during first phase treated for 10 mins and measured for 5 mins by formalin test; assay type: functional, organism-based; conditions: dose 25-100 mg/kg, time 15.0 min; in short: as §7
[16] = Hepatotoxicity in C57BL/6 mouse assessed as change in ALT level at 300 mg/kg, ip measured after 12 hrs; assay type: toxicity, organism-based; conditions: in vivo; in short: as §5
Mus musculus [17] = experiment: Antipyretic activity against LPS-induced C57BL/6 mouse model of hyperthermia assessed as PGF2alpha level in diencephalon at 25 mg/kg, ip measured after 40 mins by LC-MS/MS analysis relative to control; assay type: functional; in short: as §3
Mus musculus [18] = experiment: Antinociceptive activity in C57BL/6 mouse assessed as reduction in licking time during second phase at 25 mg/kg, ip treated for 10 mins and measured for 15 to 40 mins in presence of FAAH inhibitor URB937 by formalin test; assay type: functional, organism-based; conditions: time 50.0 min; in short: as §4
[19] = molecular target: T2, Transient receptor potential cation channel subfamily V member 1 (Rattus norvegicus, UniProt O35433); experiment: Agonist activity at TRPV1 in rat isolated mesenteric arteries assessed as vasorelaxation of phenylephrine-induced contraction; assay type: tissue-based, Artery
T2 sequence (O35433 whole entry): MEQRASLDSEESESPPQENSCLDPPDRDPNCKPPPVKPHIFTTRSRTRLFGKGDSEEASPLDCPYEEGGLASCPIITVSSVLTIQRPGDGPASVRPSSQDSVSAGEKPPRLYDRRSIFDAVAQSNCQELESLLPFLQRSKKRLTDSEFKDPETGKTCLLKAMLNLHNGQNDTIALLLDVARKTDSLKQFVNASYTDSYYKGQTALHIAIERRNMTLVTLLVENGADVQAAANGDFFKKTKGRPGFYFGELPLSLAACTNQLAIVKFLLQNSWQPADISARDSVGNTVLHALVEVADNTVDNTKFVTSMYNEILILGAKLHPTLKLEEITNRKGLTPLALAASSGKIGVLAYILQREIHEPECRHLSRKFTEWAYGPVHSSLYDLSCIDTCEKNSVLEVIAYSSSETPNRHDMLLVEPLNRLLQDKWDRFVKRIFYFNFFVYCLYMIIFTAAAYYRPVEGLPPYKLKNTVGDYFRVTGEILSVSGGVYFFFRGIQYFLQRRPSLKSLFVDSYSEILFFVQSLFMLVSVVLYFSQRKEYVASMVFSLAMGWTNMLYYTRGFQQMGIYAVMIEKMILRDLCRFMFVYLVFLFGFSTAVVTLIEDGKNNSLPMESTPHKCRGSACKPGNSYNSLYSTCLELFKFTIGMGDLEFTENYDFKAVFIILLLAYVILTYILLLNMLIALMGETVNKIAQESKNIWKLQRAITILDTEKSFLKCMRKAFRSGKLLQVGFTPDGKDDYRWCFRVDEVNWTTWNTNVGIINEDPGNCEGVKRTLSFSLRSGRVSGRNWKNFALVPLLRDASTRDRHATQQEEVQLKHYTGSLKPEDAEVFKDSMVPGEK
In short: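 Indomethacin 10 μM and Nω-nitro-L-arginine 100 μM were present throughout. Segments were precontracted with phenylephrine and exposed to conjugate concentrations. pEC₅₀ taken at half-maximal relaxation; mean ± SEM, n = animals.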

[20] = molecular target: T2, Transient receptor potential cation channel subfamily V member 1; experiment: Agonist activity at TRPV1 in rat isolated mesenteric arteries assessed as vasorelaxation of phenylephrine-induced contraction in presence of TRPV1 antagonist capsazepine; assay type: tissue-based, Artery
In short: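 Segments from male Wistar rats (200–250 g) were bathed in pH 7.4 physiological salt solution at 37 °C, gassed 95% O₂/5% CO₂, with indomethacin 10 μM and Nω-nitro-L-arginine 100 μM present. After phenylephrine precontraction, conjugate concentration–relaxation curves were run in the presence of capsazepine 3 μM. pEC₅₀ is the negative log molar concentration giving half-maximal relaxation; mean ± SEM, n = animals.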

Mus musculus [21] = experiment: Antinociceptive activity in C57BL/6 mouse assessed as reduction in licking time during second phase at 50 mg/kg, ip treated for 10 mins and measured for 15 to 40 mins in presence of FAAH inhibitor URB937 by formalin test; assay type: functional, organism-based; conditions: time 50.0 min; in short: as §4
[22] = Effect on locomotor activity in C57BL/6 mouse assessed as change in latency to fall at 50 to 75 mg/kg, ip treated for 10 mins measured up to 60 mins by rotarod test; assay type: ADME, organism-based; conditions: in vivo, 1 h, dose 50-75 mg/kg; in short: as §6
Mus musculus [23] = experiment: Antinociceptive activity in C57BL/6 mouse assessed as reduction in licking time during second phase at 50 mg/kg, ip treated for 10 mins and measured for 15 to 40 mins in presence of TRPV1 antagonist capsazepine by formalin test; assay type: functional, organism-based; conditions: time 50.0 min; in short: as §4
Mus musculus [24] = experiment: Antinociceptive activity in C57BL/6 mouse assessed as reduction in licking time during first phase at 50 mg/kg, ip treated for 10 mins and measured for 5 mins in presence of TRPV1 antagonist capsazepine by formalin test; assay type: functional, organism-based; conditions: time 15.0 min; in short: as §4
Mus musculus [25] = experiment: Antinociceptive activity in C57BL/6 mouse assessed as reduction in licking time during first phase at 50 mg/kg, ip treated for 10 mins and measured for 5 mins in presence of FAAH inhibitor URB937 by formalin test; assay type: functional, organism-based; conditions: time 15.0 min; in short: as §4
[26] = Prodrug conversion in FAAH+/+ mouse brain assessed as N-arachidonoyl conjugate level per g protein at 300 mg/kg, ip measured after 20 mins by LC-MS/MS analysis; assay type: ADME, organism-based; conditions: in vivo; in short: as §2
[27] = Prodrug conversion in FAAH-/- mouse brain assessed as N-arachidonoyl conjugate level per g protein at 300 mg/kg, ip measured after 20 mins by LC-MS/MS analysis; assay type: ADME, organism-based; conditions: in vivo; in short: as §2

Compound	Drug metabolism [1] [nmol/g]	Drug metabolism [2] [pmol]	Drug metabolism [3] [nmol/g]	Drug metabolism [4] [pmol]	EC50 [19] [nM]	EC50 [20] [nM]	further results
COc1cc(N)ccc1O	0.54	82	0.005	190			
Nc1ccc2[nH]ncc2c1	12	1731	0.09	161			Activity (Mus musculus [5]): 96%; Activity (Mus musculus [6]): 99%; Activity (Mus musculus [7]): Active; Activity [8]: Non-Toxic; Activity (Mus musculus [9]): inactive; Activity (Mus musculus [10]): 91%; Activity (Mus musculus [11]): Active; Activity [12]: Non-Toxic; Activity (Mus musculus [13]): Active; Activity (Mus musculus [14]): Dose-dependent effect; Activity (Mus musculus [15]): Dose-dependent effect; Activity [16]: Non-Toxic; Activity (Mus musculus [17]): 100%; Activity (Mus musculus [18]): inactive
CCCCC/C=C\C/C=C\C/C=C\C/C=C\CCCC(=O)NCc1ccc2[nH]ncc2c1					3.98	158	
NCc1ccc2[nH]ncc2c1	2.5	58	0.04	58			
CCCCC/C=C\C/C=C\C/C=C\C/C=C\CCCC(=O)NCc1ccc(O)c(OC)c1					0.501		
COc1ccc(N)cc1O	3	283	0.06	42			Activity (Mus musculus [21]): inactive; Activity [8]: Non-Toxic; Activity [22]: Non-Toxic; Activity (Mus musculus [23]): inactive; Activity (Mus musculus [24]): Active; Activity (Mus musculus [14]): Dose-dependent effect; Activity (Mus musculus [15]): Dose-dependent effect; Activity [16]: Non-Toxic; Activity (Mus musculus [25]): Active
CCCCC/C=C\C/C=C\C/C=C\C/C=C\CCCC(=O)Nc1ccc(O)cc1					50.1		
CCCCC/C=C\C/C=C\C/C=C\C/C=C\CCCC(=O)Nc1ccc(O)c(OC)c1					1.26	15.8	
COc1cc(CN)ccc1O	2.5		0.01				Activity [8]: Non-Toxic; Drug metabolism [26]: 40 pmol; Drug metabolism [27]: Metabolite_Notdetected; Activity [16]: Non-Toxic
CCCCC/C=C\C/C=C\C/C=C\C/C=C\CCCC(=O)Nc1ccc2[nH]ncc2c1					12.6	398	
CCCCC/C=C\C/C=C\C/C=C\C/C=C\CCCC(=O)Nc1ccc(OC)c(O)c1					3.16	63.1	
